The record followed here is ChEMBL document CHEMBL4130570, “Characteristic α-Acid Derivatives from Humulus lupulus with Antineuroinflammatory Activities” (J Nat Prod, 2017).

Series [1] relates to BV-2. Nature of the series: Cytotoxicity against mouse BV2 cells assessed as reduction in cell viability at 1 to 100 uM after 24 hrs by MTT assay. The series is classed as cell-based. Conditions: bv-2, 24 h. The procedure, abridged:
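BV2 cells after 24 h treatment; supernatant removed, MTT 0.25 mg/mL added for 4 h at 37 °C, formazan dissolved in DMSO, absorbance read at 490 nm.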
For orientation: Tetrazolium assays rely on reduction of a dye to a coloured formazan, in cell work by metabolically active cells.

Series [2] deals with BV-2. Nature of the series: Antineuroinflammatory activity in mouse BV2 cells assessed as inhibition of LPS-induced nitric oxide production after 24 hrs by griess assay. The series is classed as functional, cell-based. Conditions: BV-2, 24 h. The essentials:
(§1)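 BV2 microglia plated at 5 × 10^4 cells/well, exposed to compound (1, 3, 10, 30, 100 μM) together with LPS 100 ng/mL for 24 h. Nitrite in medium quantified by Griess reagent (1% sulfanilamide; 0.1% naphthylethylenediamine dihydrochloride, 2% phosphoric acid), 15 min at room temperature, absorbance 540 nm. Mean ± SE of three independent experiments.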

The subject of series [3] is BV-2. Nature of the series: Antineuroinflammatory activity in mouse BV2 cells assessed as inhibition of LPS-induced nitric oxide production at 100 uM after 24 hrs by griess assay. It is filed as functional, cell-based. The procedure, abridged: as §1
On the technique in general: The Griess reaction detects nitrite, a stable product of nitric oxide.

Activity calls are given as the source filed them. The rule behind the calls is not given here.

As to `CC(C)=CC[C@@]1(O)C(=O)C(C(=O)CC(C)C)=C(O)C2=C1OC(C)(C)[C@@H](O)C2`, the Activity result in the series on BV-2 [1] was “Non-Toxic”. The same measure, in the same setting: with `CC(C)(O)[C@H]1C[C@@](C(=O)O)([C@H]2CC(=O)OC2(C)C)C(=O)O1` the entry was “Non-Toxic”; with `CC1(C)C[C@@H](O)[C@@]23CC[C@H](O)[C@@](C)(CC[C@H]12)C3`, “Non-Toxic”; with `CC(C)=CC[C@@]1(O)C(=O)C(C(=O)CC(C)C)=C(O)C2=C1OC(C)(C)[C@H](O)C2`, “Non-Toxic”. `CC(C)=CCC1(CC=C(C)C)C(=O)C(O)=C(O)C1=O` [HULUPINIC ACID]: the Activity entry with BV-2 [1] is on record as “Non-Toxic”. Same read-out and setting: with `CC(C)=CC[C@@]1(O)C(=O)C(C(=O)CC(C)C)=C(O)C2=C1O[C@@H](C(C)(C)O)C2` the entry was “Non-Toxic”. Usually IC50 stands for the concentration that gives 50% inhibition. With `COc1ccc(/C=C/C(=O)c2c(O)cc(OC)c(CC=C(C)C)c2O)cc1`, the IC50 in the series with BV-2 [2] came to 57.7 µM. Further, the Activity result in the series with BV-2 [1] is “Non-Toxic”. In the case of `CC(C)=CC[C@@]1(O)C(=O)C(C(=O)CC(C)C)=C(O)C2=C1O[C@H](C(C)(C)O)C2`, the Activity result in the series on BV-2 [1] is given as “Non-Toxic”. On the same count and under the same terms, the same measure for `CC(C)=CCC1=C2O[C@H](C(C)(C)O)C[C@@]2(O)C(=O)C(C(=O)CC(C)C)=C1O`: “Non-Toxic”.

Turning to `CC(C)=CCc1c(O)c2c(c(C(=O)CC(C)C)c1O)O[C@@H](C(C)(C)O)C2`, in the series on BV-2 [1], the Activity entry was “Non-Toxic”. For the compound `CC(C)=CC[C@@]1(O)C(=O)C(C(=O)C(C)C)=C(O)C2=C1OC(C)(C)[C@@H](O)C2`, the inhibition entry with BV-2 [3] was “Active”. Moreover, in the series on BV-2 [1], the Activity entry is listed as “Non-Toxic”. For the compound `COc1cc(O)c(CC=C(C)C)c2c1C(=O)C[C@@H](c1ccc(O)cc1)O2`, the IC50 in the series with BV-2 [2] came to 19.5 µM. Moreover, the Activity result in the series on BV-2 [1] was “Non-Toxic”. For `CC(C)=CCc1c(O)cc(O)c2c(=O)cc(C(C)C)oc12`, in that order: 21.4 µM and “Non-Toxic”. The like results for `COc1cc(O)c(CC=C(C)C)c(O)c1C(=O)/C=C/c1ccc(O)cc1` [XANTHOHUMOL] were, in that order, 7.92 µM and “Non-Toxic”.

`CC(C)=CC[C@@]1(O)C(=O)C(C(=O)C(C)C)=C(O)C2=C1O[C@H](C(C)(C)O)C2`: the Activity result with BV-2 [1] was “Non-Toxic”. Take `CC(C)=CCc1c(O)c2c(c(C(=O)CC(C)C)c1O)O[C@H](C(C)(C)O)C2`: the Activity result with BV-2 [1] was “Non-Toxic”.
